Assays:
Adenosine receptor A2a = Adenosine receptor A2a (Homo sapiens, UniProt P29274); experiment: Displacement of [3H]ZM241385 from human A2A receptor expressed in HEK293 cell membranes
Summary of the method: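 A2A affinity by competition with 3H-ZM241385 (2 nM) for binding sites in membranes from HEK-A2A cells.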

Adenosine receptor A3 = biological target: T1, Adenosine receptor A3 (Homo sapiens, UniProt P0DMS8); experiment: Displacement of [125I]-AB-MECA from human A3 receptor expressed in CHO cells; type: cell-based
T1 sequence (P0DMS8 whole entry): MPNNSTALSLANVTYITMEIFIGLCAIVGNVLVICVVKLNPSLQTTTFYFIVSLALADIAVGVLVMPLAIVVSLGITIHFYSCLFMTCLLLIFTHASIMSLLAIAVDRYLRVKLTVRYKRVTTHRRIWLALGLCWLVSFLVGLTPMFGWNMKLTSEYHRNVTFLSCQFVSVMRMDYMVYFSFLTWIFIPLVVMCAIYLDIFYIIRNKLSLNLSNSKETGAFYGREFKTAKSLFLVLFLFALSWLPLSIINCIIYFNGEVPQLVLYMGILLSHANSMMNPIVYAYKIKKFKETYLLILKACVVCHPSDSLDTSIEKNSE
Summary of the method: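 A3 binding: competition for sites labeled by 125I-AB-MECA using CHO cells expressing the A3 receptor.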

Homo sapiens [1] = organism: Homo sapiens; experiment: Selectivity for human A2B receptor over human A3 receptor
Adenosine receptor A1 = biological target: T2, Adenosine receptor A1 (Homo sapiens, UniProt P30542); experiment: Displacement of [3H]-CPX from human A1 receptor expressed in CHO cell membranes
T2 sequence (P30542 whole entry): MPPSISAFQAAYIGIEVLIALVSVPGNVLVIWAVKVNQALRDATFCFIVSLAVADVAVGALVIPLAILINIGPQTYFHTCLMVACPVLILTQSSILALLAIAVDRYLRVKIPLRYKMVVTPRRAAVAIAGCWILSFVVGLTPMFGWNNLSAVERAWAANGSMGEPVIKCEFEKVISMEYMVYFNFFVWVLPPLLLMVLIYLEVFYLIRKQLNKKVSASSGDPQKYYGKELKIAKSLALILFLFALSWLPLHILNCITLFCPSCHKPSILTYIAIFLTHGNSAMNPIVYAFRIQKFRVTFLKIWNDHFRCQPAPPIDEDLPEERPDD
Summary of the method: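 Competitive binding on membranes prepared from A1-expressing CHO cells, radioligand 3H-CPX at 0.5 nM.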

Homo sapiens [2] = organism: Homo sapiens; experiment: Selectivity for human A2B receptor over human A1 receptor
Homo sapiens [3] = organism: Homo sapiens; experiment: Selectivity for human A2B receptor over human A2A receptor
Adenosine receptor A2b = biological target: T3, Adenosine receptor A2b (Homo sapiens, UniProt P29275); experiment: Displacement of [3H]-ZM241385 from human A2B receptor expressed in HEK293 cell membranes
T3 sequence (P29275 whole entry): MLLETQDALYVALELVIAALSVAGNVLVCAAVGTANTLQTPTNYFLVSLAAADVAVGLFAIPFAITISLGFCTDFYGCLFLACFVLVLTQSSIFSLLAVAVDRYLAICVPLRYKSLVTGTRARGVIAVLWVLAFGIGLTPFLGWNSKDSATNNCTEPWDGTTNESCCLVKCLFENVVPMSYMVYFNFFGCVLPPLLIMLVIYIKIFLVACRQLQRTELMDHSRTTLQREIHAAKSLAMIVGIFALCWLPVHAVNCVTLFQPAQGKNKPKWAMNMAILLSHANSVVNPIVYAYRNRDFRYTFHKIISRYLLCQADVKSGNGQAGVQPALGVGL
Summary of the method: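 Membranes from HEK cells expressing A2B; binding sites labeled with 3H-ZM241385 at 14 nM and displaced competitively.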

Sequence of Adenosine receptor A2a (P29274 whole entry): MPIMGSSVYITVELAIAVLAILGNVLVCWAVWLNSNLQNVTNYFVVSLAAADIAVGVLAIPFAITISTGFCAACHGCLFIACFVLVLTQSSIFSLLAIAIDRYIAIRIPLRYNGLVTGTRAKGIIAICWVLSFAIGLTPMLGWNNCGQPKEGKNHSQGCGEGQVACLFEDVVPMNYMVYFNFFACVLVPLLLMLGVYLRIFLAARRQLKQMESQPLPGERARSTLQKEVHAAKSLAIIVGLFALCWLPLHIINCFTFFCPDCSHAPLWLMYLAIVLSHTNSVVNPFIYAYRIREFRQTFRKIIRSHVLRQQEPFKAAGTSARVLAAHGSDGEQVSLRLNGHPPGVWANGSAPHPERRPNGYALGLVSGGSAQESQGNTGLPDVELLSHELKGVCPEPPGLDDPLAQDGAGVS

| SMILES | Ki (Adenosine receptor A2a) | Ki (Adenosine receptor A3) | Ratio Ki (Homo sapiens [1]) | Ki (Adenosine receptor A1) | Ratio Ki (Homo sapiens [2]) | Ratio Ki (Homo sapiens [3]) | Ki (Adenosine receptor A2b) |
| --- | --- | --- | --- | --- | --- | --- | --- |
| CCCCn1c(=O)[nH]c2nc(-c3cnn(Cc4ccccc4)c3)[nH]c2c1=O | 3.4 µM | 0.11 µM | 3 | 5.1 µM | 150 | 100 | 0.034 µM |
| O=c1[nH]c2nc(-c3cnn(Cc4cccc(C(F)(F)F)c4)c3)[nH]c2c(=O)n1CC1CC1 | > 5 µM | 1 µM | 300 | > 6 µM | > 2000 | > 1600 | 0.003 µM |
| O=c1[nH]c2nc(-c3cnn(Cc4cc(-c5ccc(C(F)(F)F)cc5)on4)c3)[nH]c2c(=O)n1CC1CC1 | > 5 µM | > 9 µM | > 600 | > 6 µM | > 400 | > 300 | 0.015 µM |
| CCCn1c(=O)c2[nH]c(-c3cnn(Cc4noc(-c5ccccc5)n4)c3)nc2n(CCC)c1=O |  |  | 30 |  | 50 | 85 |  |
| CCCCn1c(=O)[nH]c2nc(-c3cnn(Cc4noc(-c5ccc(Cl)cc5)n4)c3)[nH]c2c1=O | > 5 µM | > 9 µM | > 400 | > 6 µM | > 260 | > 210 | 0.023 µM |
| CCCn1c(=O)c2[nH]c(-c3cnn(Cc4ccccc4)c3)nc2n(CCC)c1=O |  |  | 16 |  | 7 | 26 |  |
| CCCn1c(=O)[nH]c(=O)c2[nH]c(-c3cnn(Cc4ccccc4)c3)nc21 |  |  |  |  |  |  | > 6 µM |
| CCCn1c(=O)[nH]c2nc(-c3cnn(Cc4noc(-c5ccc(Cl)cc5)n4)c3)[nH]c2c1=O | > 5 µM | > 9 µM | > 1280 | > 6 µM | > 850 | > 700 | 0.007 µM |
| O=c1[nH]c2nc(-c3cnn(Cc4ccccc4)c3)[nH]c2c(=O)n1CC1CC1 | 2.76 µM | 0.18 µM | 30 | 3.29 µM | 550 | 460 | 0.006 µM |
| CC(C)Cn1c(=O)[nH]c2nc(-c3cnn(Cc4cc(-c5ccccc5)on4)c3)[nH]c2c1=O | > 5 µM | > 9 µM | > 750 | > 6 µM | > 500 | > 410 | 0.012 µM |
| CCCn1c(=O)[nH]c2nc(-c3cnn(Cc4cccc(C(F)(F)F)c4)c3)[nH]c2c1=O | > 5 µM | 0.7 µM | 80 | > 6 µM | > 750 | > 620 | 0.008 µM |
| CCCn1c(=O)[nH]c2nc(-c3cnn(Cc4ccccc4)c3)[nH]c2c1=O | > 5 µM | 0.12 µM | 10 | 1.6 µM | 120 | > 380 | 0.013 µM |
| CCCn1c(=O)[nH]c2nc(-c3cnn(Cc4cc(-c5ccc(Cl)cc5)on4)c3)[nH]c2c1=O | > 5 µM |  |  | > 6 µM | > 30 | > 30 | 0.17 µM |
| CCCn1c(=O)[nH]c2nc(-c3cnn(Cc4noc(-c5ccccc5)n4)c3)[nH]c2c1=O | > 5 µM | > 9 µM | > 600 | 3.5 µM | 200 | > 300 | 0.015 µM |
| CC(C)Cn1c(=O)[nH]c(=O)c2[nH]c(-c3cnn(Cc4ccccc4)c3)nc21 |  |  |  |  |  |  | > 6 µM |
| CCn1c(=O)[nH]c2nc(-c3cnn(Cc4cccc(F)c4)c3)[nH]c2c1=O | > 5 µM | 2.12 µM | 30 | > 6 µM | > 80 | > 70 | 0.073 µM |
| CCCn1c(=O)c2[nH]c(-c3cnn(Cc4cccc(C(F)(F)F)c4)c3)nc2n(CCC)c1=O |  | 0.14 µM | 10 | 0.16 µM | 12 | 27 |  |
| CCCn1c(=O)c2[nH]c(-c3cnn(Cc4cccc(F)c4)c3)nc2n(CCC)c1=O |  | 0.058 µM | 4 |  | 13 | 18 |  |
| Cn1c(=O)[nH]c(=O)c2[nH]c(-c3cnn(Cc4ccccc4)c3)nc21 |  |  |  |  |  |  | > 6 µM |
| CC(C)Cn1c(=O)[nH]c2nc(-c3cnn(Cc4cccc(C(F)(F)F)c4)c3)[nH]c2c1=O | > 5 µM | > 9 µM | > 320 | > 6 µM | > 210 | > 180 | 0.028 µM |
| CC(C)Cn1c(=O)[nH]c2nc(-c3cnn(Cc4cccc(F)c4)c3)[nH]c2c1=O | > 5 µM | 1.6 µM | 70 | > 6 µM | > 250 | > 200 | 0.024 µM |
| CCCn1c(=O)c2[nH]c(-c3cnn(Cc4cc(-c5ccccc5)on4)c3)nc2n(CCC)c1=O |  |  | 130 |  | 110 | 30 |  |
| O=c1[nH]c2nc(-c3cnn(Cc4noc(-c5ccc(Cl)cc5)n4)c3)[nH]c2c(=O)n1CC1CC1 | > 5 µM | > 9 µM | > 190 | > 6 µM | > 120 | > 100 | 0.048 µM |
| O=c1[nH]c2nc(-c3cnn(Cc4noc(-c5ccc(C(F)(F)F)cc5)n4)c3)[nH]c2c(=O)n1CC1CC1 | > 5 µM | > 9 µM | > 700 | > 6 µM | > 460 | > 380 | 0.013 µM |
| O=c1[nH]c2nc(-c3cnn(Cc4cccc(F)c4)c3)[nH]c2c(=O)n1CC1CC1 | 0.1 µM |  |  | 0.21 µM | 42 | 20 | 0.005 µM |
| CCn1c(=O)[nH]c(=O)c2[nH]c(-c3cnn(Cc4ccccc4)c3)nc21 |  |  |  |  |  |  | > 6 µM |
| O=c1[nH]c2nc(-c3cnn(Cc4ccccc4)c3)[nH]c2c(=O)n1Cc1ccccc1 |  |  |  |  |  |  | > 6 µM |
| CCCCn1c(=O)[nH]c(=O)c2[nH]c(-c3cnn(Cc4ccccc4)c3)nc21 |  |  |  |  |  |  | > 6 µM |
| O=c1[nH]c(=O)n(Cc2ccccc2)c2nc(-c3cnn(Cc4ccccc4)c3)[nH]c12 |  |  |  |  |  |  | > 6 µM |
